Reference: ChEMBL document CHEMBL4371052, “Diarylcarbonates are a new class of deubiquitinating enzyme inhibitor” (Bioorg Med Chem Lett, 2019)
Calls of active or inactive are those of the source. The rule behind the calls is not given here.

Tests used:
[1] = molecular target: Ubiquitin carboxyl-terminal hydrolase 9X (Homo sapiens) (UniProt Q93008); experiment: Inhibition of recombinant His6-tagged USP9x catalytic domain (unknown origin) assessed as association constant using Ub-AMC as substrate by fluorescence assay
[2] = molecular target: Ubiquitin carboxyl-terminal hydrolase 7 (Homo sapiens) (UniProt Q93009); experiment: Inhibition of USP7 in human MCF7 cells assessed as increase in p21 expression at 25 uM after 4 hrs by Western blot analysis; type: cell-based
Procedure, shortened: (§1)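 MCF7 cells treated with compound for 4 h. Mdm2, p53 and p21 levels were determined by immunoblotting.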

[3] = molecular target: 26S proteasome (Homo sapiens) (UniProt Q99460+P49721+P20618+P28074+P28062+P28065+P28072+O00487+P25786+P25787+P25788+P25789+P28066+P60900+O14818+Q8TAA3+P40306+A5LHX3+P49720+P28070+Q99436+Q16186+P35998+P62191+P43686+P62333+P17980+P62195+Q13200+O43242+O00232+O00231+Q15008+P51665+Q9UNM6+P55036+P48556+P60896); experiment: Inhibition of 26S proteasome in HEK293T cells expressing GFP-fused Ub G76V mutant assessed as increase in GFP fluorescence; type: cell-based
Procedure, shortened: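 HEK 293T cells expressing G76V Ub-GFP, a fusion uncleavable by DUBs that reports ubiquitin-proteasome flux, treated with compound. GFP fluorescence was the read-out, with bortezomib as proteasome-inhibitor reference.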

[4] = molecular target: Ubiquitin carboxyl-terminal hydrolase 7 (Homo sapiens) (UniProt Q93009); experiment: Inhibition of USP7 in HEK293T cell lysates assessed as ratio of HA-Ub-VS modified USP7 to total USP7 at 100 uM using HA-Ub vinyl-sulfone as substrate preincubated for 19 to 60 mins followed by substrate addition and measured after 19 to 25 mins by Western blot analysis (reference value: 0.5); type: subcellular; conditions: Lysate
Procedure, shortened: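 HEK 293T lysate incubated with compound, then treated with HA-Ub-VS. Samples were run on SDS-PAGE and blotted with anti-USP7, and the probe-modified USP7 band was distinguished from unmodified USP7.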

[5] = molecular target: Ubiquitin carboxyl-terminal hydrolase 28 (Homo sapiens) (UniProt Q96RU2); experiment: Inhibition of USP28 in HEK293T cell lysates at 25 uM using HA-tagged vinyl-sulfone as substrate preincubated for 19 to 60 mins followed by substrate addition and measured after 19 to 25 mins by Western blot analysis; type: subcellular; conditions: Lysate
B16-F10 = experiment: Cytotoxicity against mouse B16F10 cells assessed as decrease in cell viability treated every 24 hrs measured after 72 hrs by alamar blue assay; type: functional, cell-based
Procedure, shortened: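 MCF7 or B16/F10 cells dosed with compound every 24 h. Viable cells were quantified with Alamar Blue after 72 h.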

K562 = experiment: Inhibition of deubiquitinase in human K562 cells assessed as accumulation of K48-linked HMW-Ub protein at 50 uM measured after 2 hrs by Western blot analysis; type: cell-based
Procedure, shortened: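 K562 cells exposed to compound at 50 μM for 2 h; K48-linked ubiquitin accumulation read by immunoblotting.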

[6] = Inhibition of deubiquitinase in HEK293T cells expressing N-terminal HA-tagged ubiquitin assessed as stabilization of HMW-Ub proteins after 2 hrs by Western blot analysis; type: cell-based, Homo sapiens
[7] = molecular target: Ubiquitin carboxyl-terminal hydrolase isozyme L5 (Homo sapiens) (UniProt Q9Y5K5); experiment: Inhibition of UCHL5 in HEK293T cell lysates assessed as enzyme recovery at 250 uM using HA-tagged vinyl-sulfone as substrate preincubated for 40 mins followed by 10-fold dilution and subsequent substrate addition measured within 15 mins by Western blot analysis; type: subcellular; conditions: Lysate
[8] = molecular target: T1, Ubiquitin carboxyl-terminal hydrolase 8 (Homo sapiens) (UniProt P40818); experiment: Inhibition of USP8 in HEK293T cell lysates assessed as enzyme recovery at 250 uM using HA-tagged vinyl-sulfone as substrate preincubated for 40 mins followed by 10-fold dilution and subsequent substrate addition measured up to 2 hrs by Western blot analysis; type: subcellular; conditions: Lysate
T1 sequence (whole entry): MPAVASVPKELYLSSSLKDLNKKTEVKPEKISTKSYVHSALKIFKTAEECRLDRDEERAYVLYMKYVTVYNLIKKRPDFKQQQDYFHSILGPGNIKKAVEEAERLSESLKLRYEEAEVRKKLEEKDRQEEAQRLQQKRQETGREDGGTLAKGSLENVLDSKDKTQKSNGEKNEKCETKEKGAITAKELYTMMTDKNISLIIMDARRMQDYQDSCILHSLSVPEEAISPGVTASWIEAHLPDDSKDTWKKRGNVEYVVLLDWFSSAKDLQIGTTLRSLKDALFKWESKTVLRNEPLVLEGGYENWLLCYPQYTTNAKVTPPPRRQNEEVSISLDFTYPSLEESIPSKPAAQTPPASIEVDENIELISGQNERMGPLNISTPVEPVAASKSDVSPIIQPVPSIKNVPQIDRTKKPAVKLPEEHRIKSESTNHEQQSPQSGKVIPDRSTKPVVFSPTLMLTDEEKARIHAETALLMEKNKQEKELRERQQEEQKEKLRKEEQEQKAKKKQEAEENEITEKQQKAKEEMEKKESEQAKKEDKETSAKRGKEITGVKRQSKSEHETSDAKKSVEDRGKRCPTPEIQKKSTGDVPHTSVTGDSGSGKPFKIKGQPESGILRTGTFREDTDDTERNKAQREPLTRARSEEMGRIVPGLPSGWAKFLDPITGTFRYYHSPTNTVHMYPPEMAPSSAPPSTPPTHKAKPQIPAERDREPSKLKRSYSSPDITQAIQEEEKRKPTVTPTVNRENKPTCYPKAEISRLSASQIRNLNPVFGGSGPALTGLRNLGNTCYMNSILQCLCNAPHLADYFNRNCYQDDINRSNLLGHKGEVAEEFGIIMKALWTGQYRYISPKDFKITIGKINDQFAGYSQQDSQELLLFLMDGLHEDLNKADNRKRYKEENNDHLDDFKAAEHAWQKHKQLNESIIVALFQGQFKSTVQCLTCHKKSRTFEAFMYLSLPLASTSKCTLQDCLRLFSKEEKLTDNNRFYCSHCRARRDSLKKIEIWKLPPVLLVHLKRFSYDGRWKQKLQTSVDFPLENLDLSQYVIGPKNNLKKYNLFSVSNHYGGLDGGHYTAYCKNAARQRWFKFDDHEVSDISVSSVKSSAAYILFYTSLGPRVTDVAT

[9] = molecular target: Ubiquitin carboxyl-terminal hydrolase 7 (Homo sapiens) (UniProt Q93009); experiment: Inhibition of USP7 in human MCF7 cells assessed as increase in p53 expression at 25 uM after 4 hrs by Western blot analysis; type: cell-based; procedure, shortened: as §1
[10] = molecular target: T1, Ubiquitin carboxyl-terminal hydrolase 8 (Homo sapiens); experiment: Inhibition of USP8 in HEK293T cell lysates at 25 uM using HA-tagged vinyl-sulfone as substrate preincubated for 19 to 60 mins followed by substrate addition and measured after 19 to 25 mins by Western blot analysis; type: subcellular; conditions: Lysate
[11] = molecular target: Ubiquitin carboxyl-terminal hydrolase 15 (Homo sapiens) (UniProt Q9Y4E8); experiment: Inhibition of USP15 in HEK293T cell lysates at 25 uM using HA-tagged vinyl-sulfone as substrate measured after 2 to 30 mins by Western blot analysis; type: subcellular; conditions: Lysate
Procedure, shortened: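 HEK 293T lysate (1.5 mg/ml) given compound (25 μM) or DMSO at the same time as HA-Ub-VS (1.5 μM). Aliquots withdrawn over time were run on SDS-PAGE and immunoblotted for HA.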

Ubiquitin carboxyl-terminal hydrolase 7 (Homo sapiens), sequence (Q93009 whole entry, looked up): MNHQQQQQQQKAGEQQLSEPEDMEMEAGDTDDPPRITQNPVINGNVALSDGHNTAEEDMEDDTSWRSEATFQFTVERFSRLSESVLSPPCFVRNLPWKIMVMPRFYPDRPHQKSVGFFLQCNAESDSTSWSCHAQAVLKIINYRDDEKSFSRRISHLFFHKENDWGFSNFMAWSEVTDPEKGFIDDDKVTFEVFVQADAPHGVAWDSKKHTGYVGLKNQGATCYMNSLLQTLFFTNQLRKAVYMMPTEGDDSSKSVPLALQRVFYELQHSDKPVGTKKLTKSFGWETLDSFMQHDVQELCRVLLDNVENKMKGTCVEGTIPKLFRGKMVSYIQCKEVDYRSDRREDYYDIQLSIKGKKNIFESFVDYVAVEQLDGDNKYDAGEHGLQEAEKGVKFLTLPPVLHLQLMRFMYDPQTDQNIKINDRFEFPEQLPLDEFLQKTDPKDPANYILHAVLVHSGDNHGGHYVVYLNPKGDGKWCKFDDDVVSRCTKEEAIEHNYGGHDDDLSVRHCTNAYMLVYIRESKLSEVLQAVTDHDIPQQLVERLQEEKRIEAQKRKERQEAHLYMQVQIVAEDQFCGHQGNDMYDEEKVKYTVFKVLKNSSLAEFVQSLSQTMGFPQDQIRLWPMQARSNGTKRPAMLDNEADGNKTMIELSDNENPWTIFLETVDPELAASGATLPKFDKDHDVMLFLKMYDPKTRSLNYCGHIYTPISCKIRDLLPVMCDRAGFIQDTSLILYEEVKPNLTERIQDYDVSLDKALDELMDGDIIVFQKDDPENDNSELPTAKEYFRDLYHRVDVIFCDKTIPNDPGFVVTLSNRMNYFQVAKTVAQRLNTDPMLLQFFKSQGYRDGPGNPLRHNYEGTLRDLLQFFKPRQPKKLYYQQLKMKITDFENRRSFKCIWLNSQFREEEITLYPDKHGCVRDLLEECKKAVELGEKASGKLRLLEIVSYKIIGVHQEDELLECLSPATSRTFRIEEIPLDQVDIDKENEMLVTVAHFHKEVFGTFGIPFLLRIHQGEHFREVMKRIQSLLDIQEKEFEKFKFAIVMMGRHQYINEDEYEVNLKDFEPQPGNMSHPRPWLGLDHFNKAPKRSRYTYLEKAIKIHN
Ubiquitin carboxyl-terminal hydrolase 28 (Homo sapiens), sequence (Q96RU2 whole entry): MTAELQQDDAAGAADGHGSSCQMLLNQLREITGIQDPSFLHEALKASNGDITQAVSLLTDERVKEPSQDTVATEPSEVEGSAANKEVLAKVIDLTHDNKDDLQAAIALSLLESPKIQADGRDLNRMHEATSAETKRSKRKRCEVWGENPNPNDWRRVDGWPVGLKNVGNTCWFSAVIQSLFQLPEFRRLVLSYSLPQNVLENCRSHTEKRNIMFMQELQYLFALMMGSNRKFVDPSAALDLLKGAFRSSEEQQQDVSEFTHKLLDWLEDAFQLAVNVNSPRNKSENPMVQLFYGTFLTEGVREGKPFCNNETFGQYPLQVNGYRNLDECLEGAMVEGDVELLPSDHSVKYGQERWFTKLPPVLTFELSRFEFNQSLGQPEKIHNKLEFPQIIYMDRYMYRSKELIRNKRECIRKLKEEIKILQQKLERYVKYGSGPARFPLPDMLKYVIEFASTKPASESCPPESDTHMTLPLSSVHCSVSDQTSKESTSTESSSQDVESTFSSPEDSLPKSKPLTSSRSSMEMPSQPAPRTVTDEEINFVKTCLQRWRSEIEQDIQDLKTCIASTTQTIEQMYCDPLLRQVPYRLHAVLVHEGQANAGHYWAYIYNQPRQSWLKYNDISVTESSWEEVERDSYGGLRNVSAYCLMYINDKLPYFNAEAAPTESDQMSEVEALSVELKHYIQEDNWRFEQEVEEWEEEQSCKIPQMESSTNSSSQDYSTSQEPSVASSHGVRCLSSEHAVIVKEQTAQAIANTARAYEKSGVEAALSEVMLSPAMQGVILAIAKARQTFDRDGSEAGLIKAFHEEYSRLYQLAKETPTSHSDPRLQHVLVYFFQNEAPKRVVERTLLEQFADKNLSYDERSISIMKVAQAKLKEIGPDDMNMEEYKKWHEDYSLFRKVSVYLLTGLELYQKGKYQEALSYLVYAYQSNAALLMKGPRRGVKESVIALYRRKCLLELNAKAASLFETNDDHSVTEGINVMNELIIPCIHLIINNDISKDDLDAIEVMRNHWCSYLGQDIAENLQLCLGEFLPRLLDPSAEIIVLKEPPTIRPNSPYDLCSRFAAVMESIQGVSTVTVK
Ubiquitin carboxyl-terminal hydrolase 9X (Homo sapiens), sequence (Q93008 whole entry, the tested form may be a part): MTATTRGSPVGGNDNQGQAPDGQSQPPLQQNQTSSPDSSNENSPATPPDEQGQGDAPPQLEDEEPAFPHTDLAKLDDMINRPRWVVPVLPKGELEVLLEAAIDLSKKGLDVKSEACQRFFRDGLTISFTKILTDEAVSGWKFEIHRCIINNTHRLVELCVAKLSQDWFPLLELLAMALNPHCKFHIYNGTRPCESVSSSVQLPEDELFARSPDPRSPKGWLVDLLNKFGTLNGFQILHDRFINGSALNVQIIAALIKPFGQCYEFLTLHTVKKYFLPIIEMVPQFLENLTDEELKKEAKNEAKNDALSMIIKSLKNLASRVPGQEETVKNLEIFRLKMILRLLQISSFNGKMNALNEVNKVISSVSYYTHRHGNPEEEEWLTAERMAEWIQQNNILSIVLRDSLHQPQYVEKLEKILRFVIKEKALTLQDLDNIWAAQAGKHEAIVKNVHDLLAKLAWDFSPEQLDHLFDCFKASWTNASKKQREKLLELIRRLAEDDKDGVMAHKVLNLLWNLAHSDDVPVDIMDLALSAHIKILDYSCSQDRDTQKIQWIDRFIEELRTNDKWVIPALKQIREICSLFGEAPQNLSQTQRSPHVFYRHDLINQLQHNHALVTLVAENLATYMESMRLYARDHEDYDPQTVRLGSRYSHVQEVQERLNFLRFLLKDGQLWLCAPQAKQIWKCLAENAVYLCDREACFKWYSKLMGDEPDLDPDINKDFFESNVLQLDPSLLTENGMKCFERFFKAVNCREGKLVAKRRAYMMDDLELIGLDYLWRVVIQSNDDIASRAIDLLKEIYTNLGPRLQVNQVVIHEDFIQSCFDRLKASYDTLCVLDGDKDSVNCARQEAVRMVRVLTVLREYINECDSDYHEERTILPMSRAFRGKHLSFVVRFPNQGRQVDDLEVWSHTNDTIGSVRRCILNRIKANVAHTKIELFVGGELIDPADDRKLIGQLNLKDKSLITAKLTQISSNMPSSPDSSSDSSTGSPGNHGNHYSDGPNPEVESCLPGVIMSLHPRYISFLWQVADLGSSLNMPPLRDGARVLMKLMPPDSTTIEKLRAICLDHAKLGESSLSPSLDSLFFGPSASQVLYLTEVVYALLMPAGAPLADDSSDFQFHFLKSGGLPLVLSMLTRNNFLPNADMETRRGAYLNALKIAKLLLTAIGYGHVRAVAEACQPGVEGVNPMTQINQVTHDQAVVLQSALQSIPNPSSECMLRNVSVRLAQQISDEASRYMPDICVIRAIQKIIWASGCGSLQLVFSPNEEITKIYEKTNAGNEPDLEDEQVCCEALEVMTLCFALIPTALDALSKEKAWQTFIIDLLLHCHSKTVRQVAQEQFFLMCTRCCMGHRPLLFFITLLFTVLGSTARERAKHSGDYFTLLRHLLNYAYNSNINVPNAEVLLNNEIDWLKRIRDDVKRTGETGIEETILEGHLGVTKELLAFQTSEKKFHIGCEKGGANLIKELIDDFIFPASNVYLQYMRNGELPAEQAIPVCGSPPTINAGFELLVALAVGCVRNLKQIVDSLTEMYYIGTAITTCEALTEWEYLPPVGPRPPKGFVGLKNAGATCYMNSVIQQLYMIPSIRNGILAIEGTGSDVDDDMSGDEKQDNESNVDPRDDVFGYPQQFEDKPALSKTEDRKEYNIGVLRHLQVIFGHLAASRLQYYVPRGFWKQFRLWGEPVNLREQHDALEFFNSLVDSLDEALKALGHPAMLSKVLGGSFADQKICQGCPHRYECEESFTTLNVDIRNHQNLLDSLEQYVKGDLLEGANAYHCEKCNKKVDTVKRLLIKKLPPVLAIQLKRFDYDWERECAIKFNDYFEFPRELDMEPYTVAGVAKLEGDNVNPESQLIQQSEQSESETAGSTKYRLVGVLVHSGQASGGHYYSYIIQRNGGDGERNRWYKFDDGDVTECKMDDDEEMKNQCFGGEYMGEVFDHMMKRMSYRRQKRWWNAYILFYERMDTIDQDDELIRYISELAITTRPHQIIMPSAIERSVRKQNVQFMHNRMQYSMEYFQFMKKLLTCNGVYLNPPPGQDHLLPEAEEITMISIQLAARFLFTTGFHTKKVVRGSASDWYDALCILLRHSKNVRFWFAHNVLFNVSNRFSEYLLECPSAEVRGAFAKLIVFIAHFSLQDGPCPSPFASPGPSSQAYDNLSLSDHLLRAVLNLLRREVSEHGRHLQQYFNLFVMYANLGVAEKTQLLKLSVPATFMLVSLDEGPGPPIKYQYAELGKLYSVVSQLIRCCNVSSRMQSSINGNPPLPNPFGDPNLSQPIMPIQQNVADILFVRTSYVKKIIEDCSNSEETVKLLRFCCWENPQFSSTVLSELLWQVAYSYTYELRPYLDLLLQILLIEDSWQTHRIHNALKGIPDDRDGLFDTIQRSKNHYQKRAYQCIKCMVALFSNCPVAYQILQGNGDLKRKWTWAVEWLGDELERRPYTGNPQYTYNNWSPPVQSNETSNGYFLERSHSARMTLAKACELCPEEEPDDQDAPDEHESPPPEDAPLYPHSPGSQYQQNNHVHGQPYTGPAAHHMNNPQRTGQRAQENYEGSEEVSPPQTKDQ
Ubiquitin carboxyl-terminal hydrolase isozyme L5 (Homo sapiens), sequence (Q9Y5K5 whole entry): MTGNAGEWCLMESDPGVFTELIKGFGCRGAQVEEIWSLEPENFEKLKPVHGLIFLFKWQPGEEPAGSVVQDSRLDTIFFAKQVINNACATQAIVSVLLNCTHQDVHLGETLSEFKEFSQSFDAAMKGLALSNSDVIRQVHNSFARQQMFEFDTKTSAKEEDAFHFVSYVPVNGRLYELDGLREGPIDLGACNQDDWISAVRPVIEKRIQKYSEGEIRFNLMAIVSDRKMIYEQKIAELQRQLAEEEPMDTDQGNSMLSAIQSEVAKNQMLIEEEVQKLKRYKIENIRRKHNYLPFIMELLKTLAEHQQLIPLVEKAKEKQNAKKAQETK

K [1]: 49 M⁻¹ s⁻¹
inhibition [2]: Active
inhibition [3]: inactive
Ratio [4]: 0.3
inhibition [5]: Active
EC50 [6]: 20 µM
inhibition [7]: Active
inhibition [8]: inactive
Activity [9]: Active
inhibition [10]: Active
inhibition [11]: inactive
SMILES: NCc1ccc(OC(=O)Oc2ccc3ccccc3c2)cc1
Activity (B16-F10): Active
inhibition (K562): Active
